RGS4 act: potentiators or activators of RGS4. HEK293 M3R/inducible RGS4, carbachol calcium flux Fluo4; active compounds read low. B-score at 10 µM. 310,000 tested, 0.92% active;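 active means B-score of the integrated calcium signal more than 4 SD below the library mean, with starting fluorescence not abnormally high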;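 further: negative B-score means reduced calcium response which marks RGS4 activation or potentiation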
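Material: M3R-expressing HEK293 line, RGS4 induced by doxycycline | Schedule: Overnight RGS4 induction, 30 min dye load 37 °C, 20 min compound RT | Measured by: Fluo4 fluorescence kinetic imaging of calcium | Read-out: Integrated calcium ratio converted to B score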
MrgX1 agonist: human MrgX1 receptor agonism, primary screen | AID 588627 | MrgX1-HEK293 cells, Fluo-4 calcium fluorescence, agonist mode; active compounds read high | 310,000 tested, 0.44% active | B-score at 10 µM;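 active means calcium response B-score plate-corrected fluorescence ratio at least 3 library SD, with starting fluorescence B-score inside 5 SD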
Target sequence (Q96LB2 whole entry, looked up): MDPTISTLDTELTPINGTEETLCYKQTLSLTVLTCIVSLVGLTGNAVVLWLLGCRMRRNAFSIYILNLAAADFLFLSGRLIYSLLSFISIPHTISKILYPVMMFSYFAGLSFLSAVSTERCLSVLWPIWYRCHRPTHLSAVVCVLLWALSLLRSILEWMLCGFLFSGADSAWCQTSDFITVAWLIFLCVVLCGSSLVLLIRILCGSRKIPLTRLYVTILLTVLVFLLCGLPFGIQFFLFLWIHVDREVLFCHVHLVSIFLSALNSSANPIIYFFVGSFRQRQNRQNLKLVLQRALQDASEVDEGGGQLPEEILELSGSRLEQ
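times = overnight plating, then 30 min 37 °C plus 30 min room-temperature dye loading | assay system = stable human MrgX1 HEK293 cell line | input = fifteen thousand cells per well | signal = kinetic calcium dye fluorescence, Fluo-4 NW | dosing = compound delivered in addition one of three | read-out = B-scored fluorescence response ratio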
MrgX1 antag: blocks BAM8-22 activation of human MrgX1 receptor. B-score at 10 µM. 310,000 tested, 1.3% active. MRGX1-HEK293 calcium flux, Fluo-4, BAM8-22 antagonism; active compounds read low. Q96LB2;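 active means calcium-response B-score plate-corrected more than 3 library SD below zero, starting fluorescence within 5 deviations, no agonist response on first addition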;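 further: peak minus trough fluorescence over baseline after final BAM8-22 challenge near maximal dose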
RGS4 block: human RGS4 inhibition | P49798 | HEK293 M3R/RGS4 inducible, Fluo-4 calcium flux; active compounds read high; triggered by carbachol at its EC20 | B-score at 10 µM | 310,000 tested, 0.45% active;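 active means B-score, a plate-corrected calcium signal, over three deviations above library mean, with baseline fluorescence within five deviations of library mean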;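 further: RGS4 expression induced by doxycycline in cells with stable M3 receptor; B-score is computed from the integrated fluorescence ratio over baseline after carbachol; higher B-score means a larger calcium signal and so more RGS4 inhibition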
Target sequence (P49798 whole entry, looked up): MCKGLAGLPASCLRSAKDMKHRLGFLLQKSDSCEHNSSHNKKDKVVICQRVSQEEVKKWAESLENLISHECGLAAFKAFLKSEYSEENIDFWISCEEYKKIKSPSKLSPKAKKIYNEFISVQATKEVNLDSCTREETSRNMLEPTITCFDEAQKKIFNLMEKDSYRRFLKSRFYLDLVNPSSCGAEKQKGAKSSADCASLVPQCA
MrgX1 allo act: human MrgX1 positive allosteric modulation, primary screen; AID 588675; MrgX1-HEK293, Fluo-4 calcium flux, FDSS; active compounds read high; B-score at 10 µM; Q96LB2; 310,000 tested, 0.63% active;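 active means plate-corrected calcium response at least 3 library SD above typical, normal starting fluorescence, not activating the receptor alone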;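 further: compound read alongside a low EC10 to EC30 dose of BAM8-22 agonist; peak minus trough fluorescence over baseline measured at the second addition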
* hit, by the source's call. Hits are enriched below; roughly 3.5% of the tested compounds scored in any of these assays.

Results for Cc1c(-n2cc(C(=O)c3cc(F)ccc3O)cc(C#N)c2=O)c(=O)n(-c2ccccc2)n1C ?
RGS4 act: inactive; MrgX1 agonist: inactive; MrgX1 antag: inactive; RGS4 block: inactive; MrgX1 allo act: 6.7*

What do the screens show for `N#CCCN1CCn2c1nc1ccccc12`?
RGS4 act: inactive; MrgX1 agonist: inactive; MrgX1 antag: inactive; RGS4 block: inactive; MrgX1 allo act: inactive

What do the screens show for `Cc1cccc(NC(=O)CSCC(=O)Nc2cc(S(=O)(=O)N3CCOCC3)ccc2N2CCCC2)c1`?
RGS4 act: inactive; MrgX1 agonist: inactive; MrgX1 antag: inactive; RGS4 block: inactive; MrgX1 allo act: inactive

Results for CS(=O)(=O)N1N=C(c2ccccc2)CC1c1ccc2c(c1)OCO2 (centres undefined) ?
RGS4 act: inactive; MrgX1 agonist: inactive; MrgX1 antag: inactive; RGS4 block: inactive; MrgX1 allo act: inactive

What do the screens show for `O=C1OC(c2cccs2)=N/C1=C\c1ccc(-c2cccc(Cl)c2)o1`?
RGS4 act: inactive; MrgX1 agonist: inactive; MrgX1 antag: -5.1*; RGS4 block: inactive; MrgX1 allo act: inactive

Results for Cc1cccc(C(=O)N2CCN=C2SCc2ccc([N+](=O)[O-])cc2)c1 ?
RGS4 act: -8.6*; MrgX1 agonist: inactive; MrgX1 antag: inactive; RGS4 block: inactive; MrgX1 allo act: inactive

How did CC(=O)n1c(-c2ccccc2)c(CO)c2ccccc21 do in these assays?
RGS4 act: inactive; MrgX1 agonist: inactive; MrgX1 antag: inactive; RGS4 block: inactive; MrgX1 allo act: 22*

Results for CC1CCC(C(C)C)C(OC(=O)C[n+]2cc(-c3ccc(Cl)cc3)n3c2CCC3)C1 (centres undefined) ?
RGS4 act: inactive; MrgX1 agonist: inactive; MrgX1 antag: -7*; RGS4 block: inactive; MrgX1 allo act: inactive

What do the screens show for `Cc1ccc2occ(/C=N/NC(=O)c3ccc(O)cc3)c(=O)c2c1`?
RGS4 act: inactive; MrgX1 agonist: inactive; MrgX1 antag: inactive; RGS4 block: inactive; MrgX1 allo act: inactive

How did O=C1CC(c2ccc(Cl)cc2)CC(O)=C1C=NCc1ccc(Cl)c(Cl)c1 (centres undefined) do in these assays?
RGS4 act: -8*; MrgX1 agonist: inactive; MrgX1 antag: inactive; RGS4 block: inactive; MrgX1 allo act: inactive

How did Cc1cccc(NC(=O)COC(=O)c2cccc3c2C(=O)c2ccccc2C3=O)c1C do in these assays?
RGS4 act: -7.2*; MrgX1 agonist: inactive; MrgX1 antag: inactive; RGS4 block: inactive; MrgX1 allo act: inactive

How did CCN1/C(=C/C=C/c2oc3ccc4ccccc4c3[n+]2CC)Oc2ccc3ccccc3c21 do in these assays?
RGS4 act: -9*; MrgX1 agonist: inactive; MrgX1 antag: -7.8*; RGS4 block: inactive; MrgX1 allo act: inactive

How did CCOC(=O)N1CCN(Cc2cc(=O)oc3cc4c(cc23)CCC4)CC1 do in these assays?
RGS4 act: inactive; MrgX1 agonist: 33*; MrgX1 antag: inactive; RGS4 block: inactive; MrgX1 allo act: inactive

Results for Cc1noc(NS(=O)(=O)c2ccc(NC(=O)CSc3nc4c(cc3C#N)CCCCC4)cc2)c1C ?
RGS4 act: inactive; MrgX1 agonist: inactive; MrgX1 antag: inactive; RGS4 block: inactive; MrgX1 allo act: inactive

What do the screens show for `CCc1ccc2nc(N(CCCN(C)C)C(=O)c3ccc(S(=O)(=O)N4CCCc5ccccc54)cc3)sc2c1`?
RGS4 act: -7.3*; MrgX1 agonist: inactive; MrgX1 antag: inactive; RGS4 block: inactive; MrgX1 allo act: inactive

How did Cc1ccc(SCC(=O)Nc2ccc(N3CCN(C)CC3)c(F)c2)c(C)c1 do in these assays?
RGS4 act: -7.6*; MrgX1 agonist: inactive; MrgX1 antag: inactive; RGS4 block: inactive; MrgX1 allo act: inactive

What do the screens show for `Cc1cc(C)nc(CCNC(=O)c2cc(COc3c(C)cccc3C)on2)n1`?
RGS4 act: inactive; MrgX1 agonist: inactive; MrgX1 antag: inactive; RGS4 block: inactive; MrgX1 allo act: inactive

Results for O=C(/C=C/c1cccc([N+](=O)[O-])c1)Nc1ccc(NC(=O)c2cccs2)cc1 ?
RGS4 act: inactive; MrgX1 agonist: inactive; MrgX1 antag: inactive; RGS4 block: inactive; MrgX1 allo act: inactive

How did COc1ccc(CNCCc2ccc(Cl)cc2)cc1OCc1ccccc1 do in these assays?
RGS4 act: inactive; MrgX1 agonist: inactive; MrgX1 antag: -5.8*; RGS4 block: inactive; MrgX1 allo act: inactive

What do the screens show for `COc1ccc(Cl)cc1S(=O)(=O)N1CCCC(C(=O)N2CCCC2)C1` (centres undefined)?
RGS4 act: inactive; MrgX1 agonist: inactive; MrgX1 antag: inactive; RGS4 block: inactive; MrgX1 allo act: inactive

How did COC(=O)C(C(=O)OC)C(C[N+](=O)[O-])c1ccc(OC)c(OC)c1 (centres undefined) do in these assays?
RGS4 act: inactive; MrgX1 agonist: inactive; MrgX1 antag: inactive; RGS4 block: inactive; MrgX1 allo act: inactive

Results for CC(=O)c1ccc(NC(=O)c2ccc3nc(-c4ccco4)c(-c4ccco4)nc3c2)cc1 ?
RGS4 act: inactive; MrgX1 agonist: inactive; MrgX1 antag: -6.7*; RGS4 block: inactive; MrgX1 allo act: inactive

How did CCc1ccc(N(C(=O)CNC(=O)c2ccco2)C(C(=O)NC2CCCC2)c2cccnc2)cc1 (centres undefined) do in these assays?
RGS4 act: inactive; MrgX1 agonist: inactive; MrgX1 antag: inactive; RGS4 block: inactive; MrgX1 allo act: inactive

How did CC(=O)Nc1sc(/C(C#N)=C/c2ccc(Cl)c(Cl)c2)nc1-c1ccc(C)cc1 do in these assays?
RGS4 act: -8.9*; RGS4 block: inactive

Results for O=C(Cn1ncc2c3ccccc3n(Cc3ccc(Cl)cc3)c2c1=O)NCCCN1CCCC1=O ?
RGS4 act: inactive; MrgX1 agonist: inactive; MrgX1 antag: inactive; RGS4 block: inactive; MrgX1 allo act: inactive

How did CC(C)NC(=O)Cn1c(=O)cnc2ccccc21 do in these assays?
RGS4 act: inactive; MrgX1 agonist: inactive; MrgX1 antag: inactive; RGS4 block: inactive; MrgX1 allo act: inactive

What do the screens show for `O=[N+]([O-])c1cccc(/C=N/Nc2nc(NCc3ccccc3)nc(N3CCOCC3)n2)c1O`?
RGS4 act: inactive; MrgX1 agonist: 34*; MrgX1 antag: inactive; RGS4 block: inactive; MrgX1 allo act: inactive

Results for NNc1nc(-c2ccccc2Cl)nc2ccccc12 ?
RGS4 act: inactive; MrgX1 agonist: inactive; MrgX1 antag: inactive; RGS4 block: inactive; MrgX1 allo act: inactive

What do the screens show for `CCCCCc1ccc(OCCOCCn2c[n+](C)c3ccccc32)c(CCCCC)c1`?
RGS4 act: -7.6*; RGS4 block: inactive
